Blank lines part the entries; values can stand above or below the compound they belong to.
Legend:
[1] = test system: LAT2; conditions: cited from earlier work
[2] = test system: 9L xenograft; assay: In vivo biodistribution in Fisher rats with 9L glioma tumors; conditions: for Tumor uptake: 9L tumor, n = 5; for Tumor uptake / Blood uptake / Bone uptake / Brain uptake / Heart uptake / Kidney uptake / Liver uptake / Lung uptake / Muscle uptake / Pancreas uptake / Skin uptake / Spleen uptake: mean ± SD; for Blood uptake / Bone uptake / Brain uptake / Heart uptake / Kidney uptake / Liver uptake / Lung uptake / Muscle uptake / Pancreas uptake / Skin uptake / Spleen uptake: six rats
[3] = test system: 9L glioma cells; assay: Uptake mechanism; assay type: cell-based; conditions: 30 min incubation
Summary of the method: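 The plating, washing, lysis and counting of 9L cells were as in the uptake assay. The radiotracer in PBS was co-incubated with MeAIB, L-Ala, L-Ser, BCH, D-Met or NEM at 0.5, 1 or 5 mM. For sodium dependence, PBS was replaced by Na+-free buffer (143 mM choline chloride, 2.68 mM KCl, 1.47 mM KH2PO4). Incubation was 30 min at 37 °C. Values are normalised to uninhibited uptake in PBS, n = 3.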

[4] = test system: 9L tumor; assay: Small animal imaging with a microPET in 9L tumor bearing rats; assay type: in vivo, F344 rats; conditions: after intravenous injection, dynamic PET scan
Summary of the method: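 Rats bearing 9L xenografts were anaesthetised with 1–2% isoflurane and given 30–37 MBq (0.8–1 mCi) of radiotracer via the lateral tail vein. Dynamic small-animal PET acquisition started at injection and ran 2 h (5 min frames, 0.5 mm3 voxels), with a heating pad for body temperature. Region-of-interest analysis gave tissue time-activity curves.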

[5] = test system: 9L glioma cells; assay: In vitro cell uptake studies in 9L cells; assay type: cell-based; conditions: time course up to 2 h
Summary of the method: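 9L gliosarcoma cells were grown in DMEM with 10% FBS and 1% penicillin/streptomycin at 37 °C, 5% CO2. They were seeded at 2.0 × 10^5 cells/well 24 h ahead and rinsed with warm PBS containing Ca2+/Mg2+. Radiotracer in PBS (~500,000 cpm/mL/well) was applied for 5, 30, 60 or 120 min at 37 °C. Cells were washed in ice-cold Ca/Mg-free PBS, lysed in 1 M NaOH and gamma-counted. Uptake is %ID/100 μg Lowry protein, in triplicate.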

[6] = 30 min after single intravenous injection
[7] = 60 min after single intravenous injection

Structure (SMILES): N[C@@H](Cc1ccc(OCC[18F])cc1)C(=O)O [FET, O-(2-[^18F]fluoroethyl)-L-tyrosine]
Transport subtype selectivity [1]: selectively transported via LAT2

Tumor uptake [2, 6]: 0.82 ± 0.06 % ID/g
Tumor uptake [2, 7]: 0.90 ± 0.20 % ID/g
Tumor to blood ratio ([2]; 30 min after injection): 1.12
Tumor/Brain ratio ([2]; 30 min after injection): 1.55
Tumor/Muscle ratio ([2]; 30 min after injection): 1.41
Blood uptake [2, 6]: 0.73 ± 0.08 % ID/g
Bone uptake [2, 6]: 0.41 ± 0.03 % ID/g
Brain uptake [2, 6]: 0.53 ± 0.03 % ID/g
Heart uptake [2, 6]: 0.70 ± 0.07 % ID/g
Kidney uptake [2, 6]: 0.72 ± 0.05 % ID/g
Liver uptake [2, 6]: 0.71 ± 0.07 % ID/g
Lung uptake [2, 6]: 0.68 ± 0.08 % ID/g
Muscle uptake [2, 6]: 0.58 ± 0.05 % ID/g
Pancreas uptake [2, 6]: 2.66 ± 0.20 % ID/g
Skin uptake [2, 6]: 0.57 ± 0.07 % ID/g
Spleen uptake [2, 6]: 0.75 ± 0.06 % ID/g
Tumor to blood ratio ([2]; 60 min after injection): 1.38
Tumor/Brain ratio ([2]; 60 min after injection): 1.73
Tumor/Muscle ratio (tumor to background) ([2]; 60 min after injection): 1.45
Blood uptake [2, 7]: 0.65 ± 0.05 % ID/g
Bone uptake [2, 7]: 0.41 ± 0.04 % ID/g
Brain uptake [2, 7]: 0.52 ± 0.05 % ID/g
Heart uptake [2, 7]: 0.63 ± 0.05 % ID/g
Kidney uptake [2, 7]: 0.63 ± 0.05 % ID/g
Liver uptake [2, 7]: 0.63 ± 0.05 % ID/g
Lung uptake [2, 7]: 0.61 ± 0.05 % ID/g
Muscle uptake [2, 7]: 0.62 ± 0.05 % ID/g
Pancreas uptake [2, 7]: 2.45 ± 0.27 % ID/g
Skin uptake [2, 7]: 0.60 ± 0.09 % ID/g
Spleen uptake [2, 7]: 0.69 ± 0.05 % ID/g
In vivo metabolic stability (from bone uptake) ([2]; bone uptake not significant at 30 and 60 min): metabolically stable
Structure (SMILES): N[C@@H](Cc1ccc(CC[18F])cc1)C(=O)O [FEP, p-(2-[^18F]fluoroethyl)-L-phenylalanine]
Inhibition of uptake by BCH ([3]; 5 mM BCH (system L inhibitor), normalized to uptake in PBS): more than 98%
Inhibition of uptake by D-Met ([3]; D-Met (LAT1 specific inhibitor)): very similar effect as BCH
Inhibition of uptake by MeAIB ([3]; MeAIB (system A inhibitor) 0.5 to 5 mM): no inhibition
Sodium dependence of uptake ([3]; Na+ replaced with choline vs PBS): sodium independent
Time for radioactivity in heart and muscle to reach a plateau [4]: 20 min
Maximum uptake relative to FET [5]: about 1.4 fold

— publication PMC3065024 (Nuclear medicine and biology, 2011)
